{"source": "ChEMBL document CHEMBL5696442", "about": "“Discovery of type II inhibitors of TGFβ-activated kinase 1 (TAK1) and mitogen-activated protein kinase kinase kinase kinase 2 (MAP4K2)” (J Med Chem, 2015)", "key": {"[1]": {"biological_target": "Ribosomal protein S6 kinase alpha-2 (Homo sapiens) (UniProt Q15349)", "sequence (Q15349 whole entry, the tested form may be a part)": "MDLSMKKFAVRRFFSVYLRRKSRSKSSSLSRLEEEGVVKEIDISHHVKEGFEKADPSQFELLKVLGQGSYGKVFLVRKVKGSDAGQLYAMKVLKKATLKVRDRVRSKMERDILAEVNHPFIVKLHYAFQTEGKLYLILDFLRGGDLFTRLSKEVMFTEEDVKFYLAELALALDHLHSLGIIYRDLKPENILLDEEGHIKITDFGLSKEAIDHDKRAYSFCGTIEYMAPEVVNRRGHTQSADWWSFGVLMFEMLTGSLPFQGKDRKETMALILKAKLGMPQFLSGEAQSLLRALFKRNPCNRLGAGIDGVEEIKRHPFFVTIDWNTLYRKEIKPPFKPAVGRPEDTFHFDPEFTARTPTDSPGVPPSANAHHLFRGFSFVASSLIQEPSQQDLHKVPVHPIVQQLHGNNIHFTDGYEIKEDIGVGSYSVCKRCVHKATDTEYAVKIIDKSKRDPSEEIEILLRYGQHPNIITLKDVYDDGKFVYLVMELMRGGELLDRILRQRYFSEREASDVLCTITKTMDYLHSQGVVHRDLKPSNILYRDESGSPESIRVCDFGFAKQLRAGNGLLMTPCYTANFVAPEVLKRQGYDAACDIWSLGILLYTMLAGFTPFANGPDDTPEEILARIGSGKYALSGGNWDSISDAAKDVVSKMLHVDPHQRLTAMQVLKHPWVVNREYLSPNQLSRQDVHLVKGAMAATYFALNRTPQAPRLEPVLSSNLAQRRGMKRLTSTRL", "assay": "Inhibition of RSK3 domain1 Lys2 labeling site in human A-375 cells at 5 uM by KiNativ Profiling analysis relative to control", "format": "cell-based", "how_it_was_run": "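Live A375 melanoma cells treated with compound at 5 or 0.5 μM, then lysed. Lysate kinases were labeled with a lysine-reactive ATP or ADP-biotin probe. Inhibition was read as protection of labeling sites from the probe.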"}, "[2]": {"biological_target": "Serine/threonine-protein kinase 38-like (Homo sapiens) (UniProt Q9Y2H1)", "sequence (Q9Y2H1 2-464 limits assumed)": "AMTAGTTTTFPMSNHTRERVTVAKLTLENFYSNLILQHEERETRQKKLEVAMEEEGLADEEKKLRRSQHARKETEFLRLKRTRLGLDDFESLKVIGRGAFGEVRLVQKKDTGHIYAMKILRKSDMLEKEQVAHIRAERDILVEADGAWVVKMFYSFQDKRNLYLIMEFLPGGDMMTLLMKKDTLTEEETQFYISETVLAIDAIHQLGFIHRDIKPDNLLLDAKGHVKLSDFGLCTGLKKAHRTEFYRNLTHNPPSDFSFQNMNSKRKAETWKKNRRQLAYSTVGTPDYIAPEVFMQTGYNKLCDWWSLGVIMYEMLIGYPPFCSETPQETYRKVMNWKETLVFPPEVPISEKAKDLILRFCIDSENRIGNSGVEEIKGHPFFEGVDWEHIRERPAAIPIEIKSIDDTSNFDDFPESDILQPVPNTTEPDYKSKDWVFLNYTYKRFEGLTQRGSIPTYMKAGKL", "assay": "Inhibition of NDR2 Lys1 labeling site harbouring KDTGHIYAMKILR in human A-375 cells at 0.05 uM by KiNativ Profiling analysis relative to control", "format": "cell-based"}, "[3]": {"biological_target": "Cyclin-dependent kinase 1 (Homo sapiens) (UniProt P06493)", "sequence (P06493 whole entry, looked up)": "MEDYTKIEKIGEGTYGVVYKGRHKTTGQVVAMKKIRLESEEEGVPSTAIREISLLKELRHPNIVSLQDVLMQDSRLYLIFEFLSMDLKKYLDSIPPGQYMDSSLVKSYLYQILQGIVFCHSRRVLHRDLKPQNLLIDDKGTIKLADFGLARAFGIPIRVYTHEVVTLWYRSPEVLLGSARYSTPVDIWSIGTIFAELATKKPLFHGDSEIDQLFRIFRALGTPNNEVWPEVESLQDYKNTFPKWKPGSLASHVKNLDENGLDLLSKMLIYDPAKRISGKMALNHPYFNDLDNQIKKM", "assay": "Inhibition of CDC2 Lys2 labeling site harbouring DLKPQNLLIDDKGTIK in human A-375 cells at 0.05 uM by KiNativ Profiling analysis relative to control", "format": "cell-based"}, "[4]": {"biological_target": "Cyclin-dependent kinase 14 (Homo sapiens) (UniProt O94921)", "assay": "Inhibition of PFTAIRE1 Lys1 labeling site in human A-375 cells at 5 uM by KiNativ Profiling analysis relative to control"}, "[5]": {"biological_target": "Mitogen-activated protein kinase kinase kinase 11 (Homo sapiens) (UniProt Q16584)", "sequence (Q16584 whole entry, looked up)": "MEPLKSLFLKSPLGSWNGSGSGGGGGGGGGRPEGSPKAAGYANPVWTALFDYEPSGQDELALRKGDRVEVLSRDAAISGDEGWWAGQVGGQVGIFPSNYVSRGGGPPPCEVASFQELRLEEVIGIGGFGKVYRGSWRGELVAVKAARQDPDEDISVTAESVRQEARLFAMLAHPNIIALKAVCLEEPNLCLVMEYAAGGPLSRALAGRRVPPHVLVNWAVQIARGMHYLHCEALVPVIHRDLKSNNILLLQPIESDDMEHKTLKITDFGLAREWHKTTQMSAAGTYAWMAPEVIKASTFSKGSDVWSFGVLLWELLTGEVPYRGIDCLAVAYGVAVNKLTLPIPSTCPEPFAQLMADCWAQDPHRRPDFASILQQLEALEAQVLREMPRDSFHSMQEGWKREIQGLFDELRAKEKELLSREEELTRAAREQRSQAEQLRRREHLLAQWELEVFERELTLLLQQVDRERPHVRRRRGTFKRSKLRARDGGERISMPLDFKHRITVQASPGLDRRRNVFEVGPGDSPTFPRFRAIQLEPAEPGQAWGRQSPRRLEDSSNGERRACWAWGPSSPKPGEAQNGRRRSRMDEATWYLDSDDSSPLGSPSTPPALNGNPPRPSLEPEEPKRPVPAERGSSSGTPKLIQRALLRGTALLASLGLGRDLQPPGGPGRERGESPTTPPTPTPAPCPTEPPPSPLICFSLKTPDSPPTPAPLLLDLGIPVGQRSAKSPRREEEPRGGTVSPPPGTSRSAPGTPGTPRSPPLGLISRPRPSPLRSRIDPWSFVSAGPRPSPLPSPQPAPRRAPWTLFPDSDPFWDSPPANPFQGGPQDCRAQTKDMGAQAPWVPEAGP", "assay": "Inhibition of MLK3 K2 labeling site in human Huh-7 cells at 1 uM by KiNativ Profiling analysis relative to control", "format": "cell-based"}, "[6]": {"system": "Tyrosine-protein kinase ABL1 (Homo sapiens), P00519 [T315I]", "assay": "Inhibition of ABL1 T315I mutant (unknown origin) at 10 uM by Ambit Kinomescan binding assay relative to control; values are per cent of control"}, "[7]": {"biological_target": "T1, Dual specificity mitogen-activated protein kinase kinase 5 (Homo sapiens) (UniProt Q13163)", "T1 sequence (whole entry)": "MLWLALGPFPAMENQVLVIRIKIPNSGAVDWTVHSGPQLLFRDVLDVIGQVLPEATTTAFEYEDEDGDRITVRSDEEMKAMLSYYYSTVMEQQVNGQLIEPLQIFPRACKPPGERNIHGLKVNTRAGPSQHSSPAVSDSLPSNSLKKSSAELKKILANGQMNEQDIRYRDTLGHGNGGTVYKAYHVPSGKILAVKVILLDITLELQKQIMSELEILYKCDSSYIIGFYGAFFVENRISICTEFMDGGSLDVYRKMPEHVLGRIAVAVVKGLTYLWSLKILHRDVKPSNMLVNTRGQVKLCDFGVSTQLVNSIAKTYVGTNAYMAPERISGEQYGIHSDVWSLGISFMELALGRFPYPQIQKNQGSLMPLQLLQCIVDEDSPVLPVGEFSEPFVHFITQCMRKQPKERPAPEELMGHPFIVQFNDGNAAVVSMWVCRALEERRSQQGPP", "assay": "Inhibition of MAP2K5 Lys2 labeling site in human A-375 cells at 5 uM by KiNativ Profiling analysis relative to control", "format": "cell-based"}, "[8]": {"biological_target": "T2, Dual specificity mitogen-activated protein kinase kinase 6 (Homo sapiens) (UniProt P52564)", "T2 sequence (whole entry)": "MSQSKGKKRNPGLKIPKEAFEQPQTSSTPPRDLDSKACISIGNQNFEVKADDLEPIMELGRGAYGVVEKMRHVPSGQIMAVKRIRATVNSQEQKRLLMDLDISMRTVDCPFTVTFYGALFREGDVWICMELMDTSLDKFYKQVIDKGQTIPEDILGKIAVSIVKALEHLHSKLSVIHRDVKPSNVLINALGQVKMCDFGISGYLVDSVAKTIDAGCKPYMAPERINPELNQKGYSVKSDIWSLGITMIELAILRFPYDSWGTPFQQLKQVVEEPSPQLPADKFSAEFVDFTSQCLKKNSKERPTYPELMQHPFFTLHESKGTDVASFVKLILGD", "assay": "Inhibition of MAP2K6 ACT labeling site in human Huh-7 cells at 1 uM by KiNativ Profiling analysis relative to control", "format": "cell-based"}, "[9]": {"biological_target": "Myosin light chain kinase (Homo sapiens) (UniProt Q32MK0)", "assay": "Inhibition of MLCK (unknown origin) at 10 uM by Ambit Kinomescan binding assay"}, "[10]": {"biological_target": "Bone morphogenetic protein receptor type-1A (Homo sapiens) (UniProt P36894)", "assay": "Inhibition of BMPR1A (unknown origin) at 10 uM by Ambit Kinomescan binding assay"}, "[11]": {"biological_target": "Serine/threonine-protein kinase MARK2 (Homo sapiens) (UniProt Q7KZI7)", "sequence (Q7KZI7 whole entry)": "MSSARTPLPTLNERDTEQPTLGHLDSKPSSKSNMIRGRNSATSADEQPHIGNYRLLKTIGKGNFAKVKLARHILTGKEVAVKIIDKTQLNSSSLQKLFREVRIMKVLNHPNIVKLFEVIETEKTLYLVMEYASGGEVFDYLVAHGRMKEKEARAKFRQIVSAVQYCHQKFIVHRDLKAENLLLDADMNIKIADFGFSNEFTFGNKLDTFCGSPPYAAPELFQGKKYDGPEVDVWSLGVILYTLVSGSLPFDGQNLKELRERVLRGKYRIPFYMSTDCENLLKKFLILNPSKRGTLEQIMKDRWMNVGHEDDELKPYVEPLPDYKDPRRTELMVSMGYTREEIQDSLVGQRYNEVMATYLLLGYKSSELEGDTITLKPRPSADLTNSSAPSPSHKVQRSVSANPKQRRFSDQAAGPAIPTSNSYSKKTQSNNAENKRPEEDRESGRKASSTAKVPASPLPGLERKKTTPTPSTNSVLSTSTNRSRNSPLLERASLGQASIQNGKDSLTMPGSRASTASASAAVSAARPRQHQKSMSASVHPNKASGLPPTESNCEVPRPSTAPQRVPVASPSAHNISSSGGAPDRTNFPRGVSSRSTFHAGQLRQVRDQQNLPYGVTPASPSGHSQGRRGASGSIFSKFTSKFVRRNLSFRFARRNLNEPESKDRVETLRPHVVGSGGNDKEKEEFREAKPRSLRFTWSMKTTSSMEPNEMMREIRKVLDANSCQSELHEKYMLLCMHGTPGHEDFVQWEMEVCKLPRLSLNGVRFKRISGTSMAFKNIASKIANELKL", "assay": "Inhibition of MARK2 K1 labeling site harbouring HILTGKEVAVKIIDKTQLNSSSLQK in human Huh-7 cells at 10 uM by KiNativ Profiling analysis relative to control", "format": "cell-based"}, "[12]": {"biological_target": "Mitogen-activated protein kinase 3 (Homo sapiens) (UniProt P27361)", "assay": "Inhibition of ERK1 (unknown origin) at 10 uM by Ambit Kinomescan binding assay"}, "[13]": {"biological_target": "Serine/threonine-protein kinase PLK1 (Homo sapiens) (UniProt P53350)", "assay": "Inhibition of PLK1 Lys2 labeling site harbouring DLKLGNLFLNEDLEVK in human Huh-7 cell lysate at 1 uM by KiNativ Profiling analysis relative to control", "format": "subcellular"}, "[14]": {"biological_target": "Myosin light chain kinase, smooth muscle (Homo sapiens) (UniProt Q15746)", "sequence (Q15746 whole entry)": "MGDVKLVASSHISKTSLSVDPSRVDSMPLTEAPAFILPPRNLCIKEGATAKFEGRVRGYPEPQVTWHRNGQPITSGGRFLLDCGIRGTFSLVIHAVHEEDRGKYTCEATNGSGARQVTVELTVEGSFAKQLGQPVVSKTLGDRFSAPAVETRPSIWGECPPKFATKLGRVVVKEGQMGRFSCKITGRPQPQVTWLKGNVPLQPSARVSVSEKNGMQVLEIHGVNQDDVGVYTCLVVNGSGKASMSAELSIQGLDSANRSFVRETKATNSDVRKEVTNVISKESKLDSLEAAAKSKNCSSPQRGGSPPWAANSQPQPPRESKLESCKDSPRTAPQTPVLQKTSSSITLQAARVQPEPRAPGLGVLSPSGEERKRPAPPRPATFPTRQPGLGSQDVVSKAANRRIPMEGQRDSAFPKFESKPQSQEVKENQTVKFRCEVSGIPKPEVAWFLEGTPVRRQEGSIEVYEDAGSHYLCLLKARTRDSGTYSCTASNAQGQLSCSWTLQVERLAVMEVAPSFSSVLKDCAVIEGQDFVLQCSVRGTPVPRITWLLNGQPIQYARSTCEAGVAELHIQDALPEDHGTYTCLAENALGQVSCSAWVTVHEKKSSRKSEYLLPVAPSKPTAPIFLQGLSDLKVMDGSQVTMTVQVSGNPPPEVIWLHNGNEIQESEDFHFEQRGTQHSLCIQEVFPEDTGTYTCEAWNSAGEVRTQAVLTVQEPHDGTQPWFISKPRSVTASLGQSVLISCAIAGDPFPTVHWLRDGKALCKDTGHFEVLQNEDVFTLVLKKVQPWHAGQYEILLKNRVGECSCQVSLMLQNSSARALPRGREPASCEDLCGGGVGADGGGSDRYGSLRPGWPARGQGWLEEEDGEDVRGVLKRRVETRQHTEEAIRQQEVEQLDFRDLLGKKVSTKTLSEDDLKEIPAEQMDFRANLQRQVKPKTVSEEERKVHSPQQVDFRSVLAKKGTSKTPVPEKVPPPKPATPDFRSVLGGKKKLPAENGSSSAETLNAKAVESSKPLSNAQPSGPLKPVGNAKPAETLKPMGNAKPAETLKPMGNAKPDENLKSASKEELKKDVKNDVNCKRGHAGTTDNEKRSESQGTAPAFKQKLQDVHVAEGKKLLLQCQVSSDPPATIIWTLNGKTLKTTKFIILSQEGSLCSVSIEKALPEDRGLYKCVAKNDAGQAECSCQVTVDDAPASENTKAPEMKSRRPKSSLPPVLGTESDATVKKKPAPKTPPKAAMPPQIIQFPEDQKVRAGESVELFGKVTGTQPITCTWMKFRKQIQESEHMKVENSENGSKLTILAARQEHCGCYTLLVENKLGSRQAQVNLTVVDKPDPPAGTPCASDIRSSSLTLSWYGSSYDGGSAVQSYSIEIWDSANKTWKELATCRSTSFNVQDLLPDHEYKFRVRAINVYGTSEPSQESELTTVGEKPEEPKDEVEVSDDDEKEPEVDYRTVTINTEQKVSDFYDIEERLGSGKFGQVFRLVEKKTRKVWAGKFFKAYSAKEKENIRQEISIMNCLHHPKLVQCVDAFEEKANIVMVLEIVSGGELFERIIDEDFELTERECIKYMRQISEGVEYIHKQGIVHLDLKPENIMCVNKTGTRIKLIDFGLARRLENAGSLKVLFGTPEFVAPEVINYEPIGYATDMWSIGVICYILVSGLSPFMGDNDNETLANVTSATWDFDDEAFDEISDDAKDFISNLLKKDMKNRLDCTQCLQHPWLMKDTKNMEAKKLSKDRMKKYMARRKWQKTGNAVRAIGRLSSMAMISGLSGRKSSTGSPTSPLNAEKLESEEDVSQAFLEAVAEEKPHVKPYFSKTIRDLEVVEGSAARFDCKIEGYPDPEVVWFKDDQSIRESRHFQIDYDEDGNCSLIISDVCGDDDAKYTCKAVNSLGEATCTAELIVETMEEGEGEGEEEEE", "assay": "Inhibition of smMLCK Lys2 labeling site in human Huh-7 cells at 1 uM by KiNativ Profiling analysis relative to control", "format": "cell-based"}, "[15]": {"biological_target": "Cyclin-dependent kinase 17 (Homo sapiens) (UniProt Q00537)", "assay": "Inhibition of PCTAIRE2 Lys2 labeling site harbouring DLKPQNLLINEKGELKLADFGLAR in human Huh-7 cells at 1 uM by KiNativ Profiling analysis relative to control", "format": "cell-based"}, "[16]": {"biological_target": "Mitogen-activated protein kinase kinase kinase 11 (Homo sapiens) (UniProt Q16584)", "assay": "Inhibition of MLK3 Lys2 labeling site in human Huh-7 cells at 1 uM by KiNativ Profiling analysis relative to control", "format": "cell-based"}}, "note": "Active and inactive are the calls of the source. No cut-off for these calls is given here."}
{"compound": "CCN1CCN(Cc2ccc(NC(=O)c3ccc(C)c(/C=C/c4cnc5[nH]ccc5c4OC)c3)cc2C(F)(F)F)CC1", "values": [{"measurement": "inhibition", "setting": "[1]", "result": 16.5, "unit": "%"}, {"measurement": "inhibition", "setting": "[2]", "result": 6, "unit": "%"}, {"measurement": "inhibition", "setting": "[3]", "result": 2.1, "unit": "%"}]}
{"compound": "CCN1CCN(Cc2ccc(NC(=O)c3ccc(C)c(Oc4ccnc5[nH]ccc45)c3)cc2C(F)(F)F)CC1", "values": [{"measurement": "inhibition", "setting": "[4]", "result": 81, "unit": "%"}, {"measurement": "inhibition", "setting": "[5]", "result": -1.6, "unit": "%"}, {"measurement": "percent of control", "setting": "[6]", "result": 0, "unit": "%"}, {"measurement": "inhibition", "setting": "[7]", "result": -7.1, "unit": "%"}, {"measurement": "inhibition", "setting": "[8]", "result": 9.2, "unit": "%"}, {"measurement": "inhibition", "setting": "[9]", "result": "inactive"}, {"measurement": "inhibition", "setting": "[10]", "result": "inactive"}, {"measurement": "inhibition", "setting": "[11]", "result": "inactive"}, {"measurement": "inhibition", "setting": "[12]", "result": "inactive"}]}
{"compound": "CNc1cc(Oc2cc(C(=O)Nc3cc(N4CCN(C)CC4)cc(C(F)(F)F)c3)ccc2C)ncn1", "values": [{"measurement": "inhibition", "setting": "[13]", "result": -8.3, "unit": "%"}, {"measurement": "inhibition", "setting": "[14]", "result": 34.3, "unit": "%"}, {"measurement": "inhibition", "setting": "[15]", "result": -9.1, "unit": "%"}, {"measurement": "inhibition", "setting": "[16]", "result": 15, "unit": "%"}]}
